Results pooled from the literature.
Compare with care: the assays were run in different laboratories.
REN: Renin (REN, Homo sapiens, UniProt P00797)
Maoa: Amine oxidase [flavin-containing] A (Maoa, Rattus norvegicus, UniProt P21396)
CDK4: Cyclin-dependent kinase 4 (CDK4, Homo sapiens, UniProt P11802)

N=C(N)c1ccc2cc(OC(=O)c3ccc(N=C(N)N)cc3)ccc2c1 — inhibition (REN; enzyme activity, inhibitor; 10 µM): 45%
Clc1ccc2c(C3CCN(CCc4c[nH]c5ccccc45)CC3)c[nH]c2c1 — inhibition (Maoa; ligand displacement, radioligand; 10 µM): 15%
Cn1cc(-c2cc(F)cc(N3CCn4c(cc5c4CCCC5)C3=O)c2CO)cc(Nc2ccc(N3CCN(C4COC4)CC3)cn2)c1=O — inhibition (Serine/threonine-protein kinase MRCK beta (CDC42BPB, Homo sapiens, UniProt Q9Y5S2); enzyme activity, inhibitor; 0.1 µM): 2%
COCCCOc1cc(C[C@@H](C[C@H](N)[C@@H](O)C[C@H](C(=O)NCC(C)(C)C(N)=O)C(C)C)C(C)C)ccc1OC — inhibition (REN; enzyme activity, inhibitor; 100 pM): 0%
CCOC(=O)[C@H]1Cc2c(cc([N+](=O)[O-])cc2[N+](=O)[O-])[C@@H](O)[C@@]12C(=O)Nc1ccc(Cl)cc12 — inhibition (CDK4; cell-free assay, inhibitor, TR-FRET; 1 µM): 70.2%
CC(C)C[C@H](NC(=O)[C@H](Cc1ccccc1)NC(=O)c1cnccn1)B(O)O — inhibition (Chymotrypsinogen A (Bos taurus, UniProt P00766); enzyme activity, inhibitor; 33 µM): 53%
CCOC(=O)[C@H]1Cc2c(cc([N+](=O)[O-])cc2[N+](=O)[O-])[C@@H](O)[C@@]12C(=O)Nc1cc(Cl)ccc12 — inhibition (CDK4; cell-free assay, inhibitor, TR-FRET; 1 µM): 61.2%
CN(C)C(=O)COC(=O)Cc1ccc(OC(=O)c2ccc(NC(=N)N)cc2)cc1 — inhibition (REN; enzyme activity, inhibitor; 10 µM): 1%
C#Cc1n[nH]c2c(-c3cn(C(C)c4ccccn4)c(=O)[nH]c3=O)cc(F)cc12 (centres unmarked) — inhibition (Tyrosine-protein kinase Fer (FER, Homo sapiens, UniProt P16591); enzyme activity, inhibitor; 1 µM): 6.8%
c1ccc(C(NCCNC(c2ccccc2)c2ccccc2)c2ccccc2)cc1 — inhibition (REN; enzyme activity, inhibitor; 10 µM): 30%
CCOC(=O)[C@H]1Cc2c(cc([N+](=O)[O-])cc2[N+](=O)[O-])[C@H](O)[C@]12C(=O)Nc1ccc(C)cc12 — inhibition (CDK4; cell-free assay, inhibitor, TR-FRET; 1 µM): 27.1%
COc1cc(Nc2ncc(F)c(Nc3ccc4c(n3)NC(=O)C(C)(C)O4)n2)cc(OC)c1OC — inhibition (Serine/threonine-protein kinase DCLK1 (DCLK1, Homo sapiens, UniProt O15075); binding; 10 µM): 59%
CCOC(=O)[C@H]1Cc2c(cc([N+](=O)[O-])cc2[N+](=O)[O-])[C@@H](O)[C@@]12C(=O)Nc1ccc(F)cc12 — inhibition (CDK4; cell-free assay, inhibitor, TR-FRET; 1 µM): 53.9%
Cc1ncc(C)n2nc(/C=C/c3nc(N4CCCC4)cc(N4CCOCC4)n3)nc12 — inhibition (Maoa; ligand displacement; 10 µM): 2%
